Experimental data taken from ChEMBL document CHEMBL1641479, “2-Substituted (S)-2-(3,3-dimethyl-1-oxo-10,10a-dihydroimidazo[1,5-b]isoquinolin-2(1H,3H,5H)-yl)acetic acids: Conformational prediction, synthesis, anti-thrombotic and vasodilative evaluation” (Bioorg Med Chem, 2011).
Square brackets hold non-standard residues; d marks the D form. Peptide text beside a SMILES is read from it. Tic = O=C(O)[C@@H]1Cc2ccccc2CN1

Assays:
[1] = Antiplatelet activity against pig platelet assessed as inhibition of ADP-induced platelet aggregation at 10 uM by spectrophotometry; format: functional; settings: Sus scrofa
Method in brief: (§1)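 Pig blood (six pigs) spun 1000 rpm 10 min for PRP, then 1500 rpm 10 min for PPP; PRP adjusted to 2×10^8 platelets/mL with autologous PPP. Compound (final 100 µM to 1 nM, diluted in NS from DMSO/NS stock) or NS added, then inducer at final PAF 0.1 µM, ADP 10 µM, AA 350 µM or thrombin 0.1 U/mL.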

Aorta = experiment: Inhibition of noradrenaline-induced contraction in Wistar rat thoracic aortic ring assessed as vasorelaxant activity at 300 uM treated after noradrenaline challenge; format: functional; parameters: scale not given: the % may be the effect or the level left
Method in brief: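 Male Wistar rats, 250–300 g, were decapitated and aortic strips were mounted in 37 °C Krebs solution (pH 7.4) gassed with 95% O2/5% CO2, connected to a tension transducer. Strips were contracted with 59 µM noradrenaline, washed, stabilised 30 min, then re-contracted with 59 µM noradrenaline. At peak contraction, compound in ethanol or ethanol alone was added and relaxation was recorded.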

Rattus norvegicus [2] = experiment: Antithrombotic activity in Wistar rat assessed as thrombus weight at 15 umol/kg, iv (reference value: 25.99 +/- 2.41 mg); format: functional
[3] = Antiplatelet activity against pig platelet assessed as inhibition of thrombin-induced platelet aggregation at 10 uM by spectrophotometry; format: functional; settings: Sus scrofa; method in brief: as §1
[4] = Antiplatelet activity against pig platelet assessed as inhibition of PAF-induced platelet aggregation at 10 uM by spectrophotometry; format: functional; settings: Sus scrofa; method in brief: as §1
[5] = Antiplatelet activity against pig platelet assessed as inhibition of arachidonic acid-induced platelet aggregation at 10 uM by spectrophotometry; format: functional; settings: Sus scrofa; method in brief: as §1
Rattus norvegicus [6] = experiment: Antithrombotic activity in Wistar rat assessed as thrombus weight at 15 umol/kg, iv (reference value: 28.54 +/- 2.62 mg); format: functional
[7] = Antiplatelet activity against pig platelet assessed as inhibition of PAF-induced platelet aggregation by spectrophotometry; format: functional, cell-based; settings: Sus scrofa; method in brief: as §1
[8] = Antiplatelet activity against pig platelet assessed as inhibition of arachidonic acid-induced platelet aggregation by spectrophotometry; format: functional, cell-based; settings: Sus scrofa; method in brief: as §1
Rattus norvegicus [9] = experiment: Antithrombotic activity in Wistar rat assessed as thrombus weight at 10 nmol/kg, iv (reference value: 24.09 +/- 2.33 mg); format: functional
[10] = Antiplatelet activity against pig platelet assessed as inhibition of ADP-induced platelet aggregation by spectrophotometry; format: functional, cell-based; settings: Sus scrofa; method in brief: as §1
[11] = Antiplatelet activity against pig platelet assessed as inhibition of thrombin-induced platelet aggregation by spectrophotometry; format: functional, cell-based; settings: Sus scrofa; method in brief: as §1

COC(=O)C[C@@H](C(=O)OC)N1C(=O)[C@@H]2Cc3ccccc3CN2C1(C)C
inhibition at 10 µM [1]: 24.6%
Activity (Aorta): 64.09%
Activity (Rattus norvegicus [2]): 18.2 mg
inhibition at 10 µM [3]: 60.1%
inhibition at 10 µM [4]: 18.6%
inhibition at 10 µM [5]: 57.7%

C[C@H](NC(=O)[C@@H]1Cc2ccccc2CN1)C(=O)O (H-[Tic]-Ala-OH)
Activity (Rattus norvegicus [6]): 21.4 mg

O=C(O)[C@H](Cc1ccccc1)NC(=O)[C@@H]1Cc2ccccc2CN1 (H-[Tic]-Phe-OH)
Activity (Rattus norvegicus [6]): 19.11 mg

COC(=O)[C@H](CCC(N)=O)N1C(=O)[C@@H]2Cc3ccccc3CN2C1(C)C
inhibition at 10 µM [1]: 31.8%
Activity (Aorta): 38.61%
Activity (Rattus norvegicus [2]): 22.7 mg
inhibition at 10 µM [3]: 69%
inhibition at 10 µM [4]: 25.9%
inhibition at 10 µM [5]: 48.1%

CC1(C)N2Cc3ccccc3C[C@H]2C(=O)N1[C@@H](CCC(=O)O)C(=O)O
Activity (Aorta): 4.33%
IC50 [7]: 695 nM
IC50 [8]: 388 nM
Activity (Rattus norvegicus [9]): 18.57 mg
IC50 [10]: 248 nM
IC50 [11]: 808 nM

COC(=O)[C@H](CCSC)N1C(=O)[C@@H]2Cc3ccccc3CN2C1(C)C
inhibition at 10 µM [1]: 34%
Activity (Aorta): 43.06%
Activity (Rattus norvegicus [2]): 20.11 mg
inhibition at 10 µM [3]: 36.8%
inhibition at 10 µM [4]: 31.9%
inhibition at 10 µM [5]: 30.1%

N=C(N)NCCC[C@H](NC(=O)[C@@H]1Cc2ccccc2CN1)C(=O)O (H-[Tic]-Arg-OH)
Activity (Rattus norvegicus [6]): 18.73 mg

COC(=O)[C@H](Cc1ccc(O)cc1)N1C(=O)[C@@H]2Cc3ccccc3CN2C1(C)C
inhibition at 10 µM [1]: 53.1%
Activity (Aorta): 15.56%
Activity (Rattus norvegicus [2]): 23.71 mg
inhibition at 10 µM [3]: 25.3%
inhibition at 10 µM [4]: 59%
inhibition at 10 µM [5]: 52.2%

COC(=O)CC[C@@H](C(=O)OC)N1C(=O)[C@@H]2Cc3ccccc3CN2C1(C)C
inhibition at 10 µM [1]: 22.5%
Activity (Aorta): 42.48%
Activity (Rattus norvegicus [2]): 19.9 mg
inhibition at 10 µM [3]: 28%
inhibition at 10 µM [4]: 45.2%
inhibition at 10 µM [5]: 37.4%

O=C(O)[C@@H](NC(=O)[C@@H]1Cc2ccccc2CN1)NC1CCC1
IC50 [7]: 1400 nM
IC50 [8]: 103 nM
Activity (Rattus norvegicus [6]): 20.25 mg
IC50 [10]: 364 nM
IC50 [11]: 185 nM

O=C(O)C[C@H](NC(=O)[C@@H]1Cc2ccccc2CN1)C(=O)O (H-[Tic]-Asp-OH)
Activity (Rattus norvegicus [6]): 21.67 mg

CC(C)C[C@H](NC(=O)[C@@H]1Cc2ccccc2CN1)C(=O)O (H-[Tic]-Leu-OH)
Activity (Rattus norvegicus [6]): 20.23 mg

CCC(C)[C@@H](C(=O)OC)N1C(=O)[C@@H]2Cc3ccccc3CN2C1(C)C (stereo not given in full)
inhibition at 10 µM [1]: 48.2%
Activity (Aorta): 99%
Activity (Rattus norvegicus [2]): 13.32 mg
inhibition at 10 µM [3]: 60.9%
inhibition at 10 µM [4]: 51.3%
inhibition at 10 µM [5]: 49.4%

COC(=O)[C@H](CCCCNC(=O)OCc1ccccc1)N1C(=O)[C@@H]2Cc3ccccc3CN2C1(C)C
inhibition at 10 µM [1]: 20.9%
Activity (Aorta): 68.21%
Activity (Rattus norvegicus [2]): 17.14 mg
inhibition at 10 µM [3]: 18.4%
inhibition at 10 µM [4]: 11.2%
inhibition at 10 µM [5]: 33.7%

C[C@@H](O)[C@H](NC(=O)[C@@H]1Cc2ccccc2CN1)C(=O)O (H-[Tic]-Thr-OH)
Activity (Rattus norvegicus [6]): 21.25 mg

CSCC[C@H](NC(=O)[C@@H]1Cc2ccccc2CN1)C(=O)O (H-[Tic]-Met-OH)
Activity (Rattus norvegicus [6]): 21.74 mg

O=C(O)[C@H](Cc1ccc(O)cc1)NC(=O)[C@@H]1Cc2ccccc2CN1 (H-[Tic]-Tyr-OH)
Activity (Rattus norvegicus [6]): 19.31 mg

NC(=O)C[C@H](NC(=O)[C@@H]1Cc2ccccc2CN1)C(=O)O (H-[Tic]-Asn-OH)
Activity (Rattus norvegicus [6]): 20.24 mg

O=C(O)[C@H](CO)NC(=O)[C@@H]1Cc2ccccc2CN1 (H-[Tic]-Ser-OH)
Activity (Rattus norvegicus [6]): 23.58 mg

COC(=O)CN1C(=O)[C@@H]2Cc3ccccc3CN2C1(C)C
inhibition at 10 µM [1]: 66.1%
Activity (Aorta): 75.35%
Activity (Rattus norvegicus [2]): 15.21 mg
inhibition at 10 µM [3]: 10.9%
inhibition at 10 µM [4]: 44.5%
inhibition at 10 µM [5]: 58.9%

O=C(O)[C@H](Cc1cc2ccccc2[nH]1)NC(=O)[C@@H]1Cc2ccccc2CN1
IC50 [7]: 668 nM
IC50 [8]: 374 nM
Activity (Rattus norvegicus [6]): 21.3 mg
IC50 [10]: 120 nM
IC50 [11]: 234 nM

O=C(O)CC[C@H](NC(=O)[C@@H]1Cc2ccccc2CN1)C(=O)O (H-[Tic]-Glu-OH)
Activity (Rattus norvegicus [6]): 19.69 mg

COC(=O)[C@H](C(C)O)N1C(=O)[C@@H]2Cc3ccccc3CN2C1(C)C (stereo not given in full)
inhibition at 10 µM [1]: 46.3%
Activity (Aorta): 35.21%
Activity (Rattus norvegicus [2]): 20.01 mg
inhibition at 10 µM [3]: 57.2%
inhibition at 10 µM [4]: 59.9%
inhibition at 10 µM [5]: 45%

O=C(O)[C@H](CS)NC(=O)[C@@H]1Cc2ccccc2CN1 (H-[Tic]-Cys-OH)
Activity (Rattus norvegicus [6]): 20.91 mg

NC(=O)CC[C@H](NC(=O)[C@@H]1Cc2ccccc2CN1)C(=O)O (H-[Tic]-Gln-OH)
Activity (Rattus norvegicus [6]): 22.08 mg

COC(=O)[C@H](CS)N1C(=O)[C@@H]2Cc3ccccc3CN2C1(C)C
inhibition at 10 µM [1]: 68.9%
Activity (Aorta): 96.3%
Activity (Rattus norvegicus [2]): 12.9 mg
inhibition at 10 µM [3]: 30.8%
inhibition at 10 µM [4]: 53.7%
inhibition at 10 µM [5]: 60.7%

COC(=O)[C@H](C(C)C)N1C(=O)[C@@H]2Cc3ccccc3CN2C1(C)C
inhibition at 10 µM [1]: 35%
Activity (Aorta): 54.99%
Activity (Rattus norvegicus [2]): 15.66 mg
inhibition at 10 µM [3]: 30.9%
inhibition at 10 µM [4]: 34.6%
inhibition at 10 µM [5]: 32.4%

COC(=O)[C@H](Cc1ccccc1)N1C(=O)[C@@H]2Cc3ccccc3CN2C1(C)C
inhibition at 10 µM [1]: 44.5%
Activity (Aorta): 32.18%
Activity (Rattus norvegicus [2]): 20.62 mg
inhibition at 10 µM [3]: 57.8%
inhibition at 10 µM [4]: 56.3%
inhibition at 10 µM [5]: 46.8%

COC(=O)[C@H](CC(C)C)N1C(=O)[C@@H]2Cc3ccccc3CN2C1(C)C
inhibition at 10 µM [1]: 31.4%
Activity (Aorta): 74.68%
Activity (Rattus norvegicus [2]): 14.1 mg
inhibition at 10 µM [3]: 38.3%
inhibition at 10 µM [4]: 29.2%
inhibition at 10 µM [5]: 37.5%

COC(=O)[C@H](CCCNC(=N)N[N+](=O)[O-])N1C(=O)[C@@H]2Cc3ccccc3CN2C1(C)C
inhibition at 10 µM [1]: 58.4%
Activity (Aorta): 6.78%
Activity (Rattus norvegicus [2]): 23.61 mg
inhibition at 10 µM [3]: 31.4%
inhibition at 10 µM [4]: 65.3%
inhibition at 10 µM [5]: 30.6%

CC(C)[C@H](NC(=O)[C@@H]1Cc2ccccc2CN1)C(=O)O (H-[Tic]-Val-OH)
Activity (Rattus norvegicus [6]): 19.2 mg

O=C(O)CNC(=O)[C@@H]1Cc2ccccc2CN1 (H-[Tic]-Gly-OH)
Activity (Rattus norvegicus [6]): 20.24 mg

COC(=O)[C@H](C)N1C(=O)[C@@H]2Cc3ccccc3CN2C1(C)C
inhibition at 10 µM [1]: 10.2%
Activity (Aorta): 34.1%
Activity (Rattus norvegicus [2]): 22.51 mg
inhibition at 10 µM [3]: 11.7%
inhibition at 10 µM [4]: 46.3%
inhibition at 10 µM [5]: 40.5%

NCCCC[C@H](NC(=O)[C@@H]1Cc2ccccc2CN1)C(=O)O (H-[Tic]-Lys-OH)
Activity (Rattus norvegicus [6]): 21.28 mg

COC(=O)[C@H](CC(N)=O)N1C(=O)[C@@H]2Cc3ccccc3CN2C1(C)C
inhibition at 10 µM [1]: 33.9%
Activity (Aorta): 47.89%
Activity (Rattus norvegicus [2]): 19.54 mg
inhibition at 10 µM [3]: 19.8%
inhibition at 10 µM [4]: 25.8%
inhibition at 10 µM [5]: 30.1%

CCC(C)[C@H](NC(=O)[C@@H]1Cc2ccccc2CN1)C(=O)O (single isomer, unassigned)
Activity (Rattus norvegicus [6]): 20.03 mg

O=C(O)[C@H](Cc1c[nH]cn1)NC(=O)[C@@H]1Cc2ccccc2CN1 (H-[Tic]-His-OH)
Activity (Rattus norvegicus [6]): 20.86 mg
